Calls of active or inactive are those of the source. No cut-off for these calls is given here.
What was measured:
A549 [1] = experiment: Cytotoxicity against human A549 cells after 48 hrs by alamar blue assay; format: functional, cell-based; conditions: A549, 48 h
[2] = Cytotoxicity against human BEAS2B cells uo to 80 uM after 48 hrs by alamar blue assay; format: cell-based; conditions: beas-2b
Outline: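 Beas-2b cells seeded at 5000/well in RPMI 1640 + 10% FBS, 24 h at 37 °C, 5% CO2; then treated 0-80 μM in triplicate per concentration, 0.1% DMSO final, 48 h. Viability read by Alamar Blue per manufacturer's protocol; mean ± SE of three separate experiments.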

A549 [3] = experiment: Cell cycle arrest in human A549 cells assessed as accumulation at sub-G1 phase after 48 hrs using propidium iodide staining by flow cytometry; format: functional, cell-based
Outline: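 A549 cells treated 0-5 μM (0.31-5 μM) or 0.1% DMSO vehicle for 48 h. 5 × 10^5 cells fixed in 70% ethanol on ice ≥2 h, stained with RNase (200 μg/mL) and PI (10 μg/mL) 30 min at room temperature; sub-G1 fraction by flow cytometry, ≥10 000 cells per sample; mean ± SE of three experiments.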

A549 [4] = experiment: Induction of apoptosis in human A549 cells assessed as increase in DNA breaks at 5 uM after 24 hrs by flow cytometry based TUNEL assay; format: functional
Outline: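 A549 cells exposed to 5 μM for various times. 5 × 10^5 cells fixed in 1% paraformaldehyde and 70% ethanol, TdT reaction with DIG-dUTP 30 min at 37 °C, anti-DIG-fluorescein 30 min in the dark, then PI (5 μg/mL) plus RNase A (100 μg/mL) 30 min; fluorescence by flow cytometry. One of three repeats shown.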

A549 [5] = experiment: Induction of autophagy in human A549 cells assessed as acridine orange stain incorporation at 5 uM after 24 hrs by fluorescence microscopic analysis; format: functional, cell-based
A549 [6] = experiment: Induction of apoptosis in human A549 cells assessed as blockade of sub-G1 phase increase at 5 uM after 36 hrs using propidium iodide staining by flow cytometry in presence of Z-VAD-fmk; format: functional, cell-based
Outline: (§1)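 Ethanol-fixed cells stained with RNase (200 μg/mL) and PI (10 μg/mL) 30 min; sub-G1 population by flow cytometry on ≥10 000 cells; mean ± SE of three experiments.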

A549 [7] = experiment: Induction of apoptosis in human A549 cells assessed as blockade of sub-G1 phase increase at 5 uM after 36 hrs using propidium iodide staining by flow cytometry in presence of N-acetyl-cysteine; format: functional, cell-based; outline: as §1
A549 [8] = experiment: Induction of apoptosis in human A549 cells assessed as blockade of sub-G1 phase increase at 5 uM after 36 hrs using propidium iodide staining by flow cytometry in presence of 4,4'-diisothiocyano- 2,2'-stilbenedisulfonic acid; format: functional, cell-based; outline: as §1
A549 [9] = experiment: Induction of apoptosis in human A549 cells assessed as loss of mitochondria membrane potential at 5 uM after up to 48 hrs using 3,3'-diethyloxacarbocyanine iodide staining by flow cytometry; format: functional, cell-based
Outline: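 A549 cells treated with 5 μM or 0.1% DMSO for indicated times; 5 × 10^5 cells stained with 50 nM DiOC2(3), 15 min, 37 °C, dark, washed in cold PBS. Flow cytometry, excitation 488 nm, emission 525 nm (FL-1); low-uptake cells scored as mitochondrial damage against untreated controls. One of three repeats shown.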

A549 [10] = experiment: Induction of apoptosis in human A549 cells assessed as loss of mitochondrial cytochrome c at 5 uM after up to 48 hrs by Western blotting; format: functional, cell-based
Outline: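 A549 cells treated 5 μM or 0.1% DMSO for 36 or 48 h. Cells homogenized in sucrose/HEPES buffer A on ice, then spun at 750g twice and 10000g for 60 min at 4 °C; pellet taken as mitochondrial fraction, supernatant as cytosolic. Cytochrome c in each fraction by Western blot. One of three repeats shown.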

A549 [11] = experiment: Induction of apoptosis in human A549 cells assessed as decrease of procaspase-3 level after 36 hrs by Western blotting; format: functional, cell-based
Outline: (§2)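 A549 cells exposed 0-10 μM or 0.1% DMSO for 36 h; lysed in SDS sample buffer, boiled, SDS-PAGE, PVDF transfer, blocked in 5% milk PBST, primary antibody overnight, HRP secondary with chemiluminescence. Probed for pro-caspase 3, pro-caspase 9, PARP, Bcl-2, Bax, Bak, actin. One of three repeats shown.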

A549 [12] = experiment: Induction of apoptosis in human A549 cells assessed as decrease of procaspase-9 level after 36 hrs by Western blotting; format: functional, cell-based; outline: as §2
A549 [13] = experiment: Induction of apoptosis in human A549 cells assessed as cleavage of PARP at 5 uM after 36 hrs by Western blotting; format: functional, cell-based
A549 [14] = experiment: Induction of apoptosis in human A549 cells assessed as cleavage of caspase-8 at 5 uM after 36 hrs by Western blotting; format: functional, cell-based
A549 [15] = experiment: Induction of apoptosis in human A549 cells assessed as reduction of Bcl-2 protein level at 5 uM after 36 hrs by Western blotting; format: functional, cell-based; outline: as §2
A549 [16] = experiment: Induction of apoptosis in human A549 cells assessed as increase of Bak protein level at 5 uM after 36 hrs by Western blotting; format: functional, cell-based; outline: as §2
A549 [17] = experiment: Induction of apoptosis in human A549 cells assessed as increase of Bax protein level at 5 uM after 36 hrs by Western blotting; format: functional, cell-based; outline: as §2
A549 [18] = experiment: Induction of apoptosis in human A549 cells assessed as increase of p53 protein level at 5 uM after 2 hrs by Western blotting; format: functional, cell-based
Outline: (§3)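 A549 cells given 5 μM or 0.1% DMSO for 0-16 h; SDS lysates run on SDS-PAGE, transferred to PVDF, blocked in 5% milk PBST, primary antibody overnight, HRP secondary and chemiluminescence. p53, p21 and actin probed; one of three repeats shown.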

A549 [19] = experiment: Induction of apoptosis in human A549 cells assessed as increase of p53 protein level at 5 uM after 8 hrs by Western blotting; format: functional, cell-based; outline: as §3
A549 [20] = experiment: Antitumor activity against human A549 cells xenografted in BALB/c nude mouse assessed as inhibition of tumor growth at 3 mg/kg, sc qd for 5 days; format: functional, organism-based; design: dose 3 mg/kg
Outline: (§4)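 Female athymic BALB/c nu/nu mice, 6-8 weeks, 18-22 g; 1 × 10^7 A549 cells implanted sc on back. At 80-120 mm3 tumors, randomized (six per group, day 0); daily sc dosing days 0-4 in 20% Tween 80/saline, >1.5 cm from tumor; vehicle controls. Tumor L and W measured to day 21-28; TV = (L × W2)/2, RTV = TVn/TV0. Activated caspase-3 immunohistochemistry on formalin-fixed paraffin tumor sections (day 28 after inoculation).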

A549 [21] = experiment: Antitumor activity against human A549 cells xenografted in BALB/c nude mouse assessed as increase in activated caspase-3 protein expression in tumor at 3 mg/kg, sc qd for 5 days by immunohistochemistry; format: functional, organism-based; design: dose 3 mg/kg; outline: as §4
Mus musculus [22] = experiment: Toxicity in human A549 cells xenografted BALB/c nude mouse assessed as histological changes in brain at 3 mg/kg, sc qd for 5 days; format: organism-based; design: dose 3 mg/kg, route subcutaneous; conditions: in vivo, 120 h
Outline: (§5)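 Xenograft setting: female athymic BALB/c nu/nu mice bearing sc A549 tumors (80-120 mm3 at day 0), six per group, daily sc dosing days 0-4 in 20% Tween 80 in saline; vehicle controls. Body weight recorded three times weekly up to days 21-28. Brain, liver and kidney fixed in 4% formalin, paraffin-embedded and sectioned for histology.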

Mus musculus [23] = experiment: Toxicity in human A549 cells xenografted BALB/c nude mouse assessed as histological changes in liver at 3 mg/kg, sc qd for 5 days; format: organism-based; design: dose 3 mg/kg, route subcutaneous; conditions: in vivo, 120 h; outline: as §5
Mus musculus [24] = experiment: Toxicity in human A549 cells xenografted BALB/c nude mouse assessed as histological changes in kidney at 3 mg/kg, sc qd for 5 days; format: organism-based; design: dose 3 mg/kg, route subcutaneous; conditions: in vivo, 120 h; outline: as §5
Mus musculus [25] = experiment: Toxicity in human A549 cells xenografted BALB/c nude mouse assessed as change in body weight at 3 mg/kg, sc qd for 5 days; format: organism-based; design: dose 3 mg/kg, route subcutaneous; conditions: in vivo, 120 h; outline: as §5

## CCCCc1c(OC)cc(/C=C/C=C/C=C/C=C/c2[nH]ccc2Cl)oc1=O
A549 [1]
  IC50: 5 µM

## CC\C(=C/C=C/C=C/C=C/c1[nH]ccc1Cl)c1cc(OC)c(C)c(=O)o1
A549 [1]
  IC50: 5.6 µM

## COc1cc(/C(C)=C/C=C/C=C/C=C/c2[nH]ccc2Cl)oc(=O)c1
A549 [1]
  IC50: 2.5 µM

## C/C=C/C=C/C=C/C=C/c1cc(OC)c(C)c(=O)o1
A549 [1]
  IC50: > 20 µM

## O=c1cc(O)cc(/C=C/C=C/C=C/C=C/c2[nH]ccc2Cl)o1
A549 [1]
  IC50: > 20 µM

## CCCCc1c(OC)cc(/C(C)=C/C=C/C=C/C=C/c2[nH]ccc2Cl)oc1=O
A549 [1]
  IC50: 0.01 µM
[2]
  Activity: Non-toxic
A549 [3]
  Activity: Dose-dependent effect
A549 [4]
  Activity: 47%
A549 [5]
  Activity: inactive
A549 [6]
  Activity: Active
A549 [7]
  Activity: inactive
A549 [8]
  Activity: inactive
A549 [9]
  Activity: Active
A549 [10]
  Activity: Active
A549 [11]
  Activity: Dose-dependent effect
A549 [12]
  Activity: Dose-dependent effect
A549 [13]
  Activity: Active
A549 [14]
  Activity: inactive
A549 [15]
  Activity: Active
A549 [16]
  Activity: Active
A549 [17]
  Activity: inactive
A549 [18]
  Activity: Active
A549 [19]
  Activity: Active
A549 [20]
  Activity: Active
A549 [21]
  Activity: Active
Mus musculus [22]
  Activity: Non-toxic
Mus musculus [23]
  Activity: Non-toxic
Mus musculus [24]
  Activity: Non-toxic
Mus musculus [25]
  Activity: Non-toxic

## COc1cc(/C=C/C=C/C=C/C=C/c2[nH]ccc2Cl)oc(=O)c1C [AUXARCONJUGATIN A]
A549 [1]
  IC50: 1.2 µM

## COc1cc(/C=C/C=C/C=C/C=C/c2[nH]ccc2Cl)oc(=O)c1 [AUXARCONJUGATIN B]
A549 [1]
  IC50: 0.6 µM
[2]
  Activity: Non-toxic
A549 [3]
  Activity: Dose-dependent effect
A549 [4]
  Activity: 42%
A549 [5]
  Activity: inactive
A549 [6]
  Activity: Active
A549 [7]
  Activity: inactive
A549 [8]
  Activity: inactive
A549 [9]
  Activity: Active
A549 [10]
  Activity: Active
A549 [11]
  Activity: Dose-dependent effect
A549 [12]
  Activity: Dose-dependent effect
A549 [13]
  Activity: Active
A549 [14]
  Activity: inactive
A549 [15]
  Activity: Active
A549 [16]
  Activity: Active
A549 [17]
  Activity: inactive

## COc1cc(/C=C/C=C/C=C/C=C/c2c(Cl)ccn2S(C)(=O)=O)oc(=O)c1C
A549 [1]
  IC50: > 20 µM

## COc1cc(/C(C)=C/C=C/C=C/C=C/c2[nH]ccc2Cl)oc(=O)c1C
A549 [1]
  IC50: 5.2 µM

## COc1cc(/C=C/C=C/C=C/C=C/c2sccc2Cl)oc(=O)c1C
A549 [1]
  IC50: > 20 µM

## Cc1c(O)cc(/C=C/C=C/C=C/C=C/c2[nH]ccc2Cl)oc1=O
A549 [1]
  IC50: > 20 µM

## COc1cc(/C=C/C=C/C=C/C=C/c2sccc2Cl)oc(=O)c1
A549 [1]
  IC50: > 20 µM

## COc1cc(/C=C/C=C/C=C/C=C/c2ccccc2Cl)oc(=O)c1C
A549 [1]
  IC50: > 20 µM

## COc1cc(/C=C/C=C/C=C/C=C/c2cccc(Cl)c2)oc(=O)c1C
A549 [1]
  IC50: > 20 µM
